Source: ChEMBL document CHEMBL3745647, “Design, synthesis and biological evaluation of pyrazolyl-nitroimidazole derivatives as potential EGFR/HER-2 kinase inhibitors” (Bioorg Med Chem Lett, 2016)

Columns and labels:
[1] = Antiproliferative activity against mouse B16F10 cells after 12 hrs by MTT assay; format: functional, cell-based; settings: B16-F10, 12 h
HepG2 = assay: Antiproliferative activity against human HepG2 cells after 12 hrs by MTT assay; format: functional, cell-based; settings: HepG2, 12 h
MCF7 = assay: Antiproliferative activity against human MCF7 cells after 12 hrs by MTT assay; format: functional, cell-based; settings: MCF7, 12 h
HeLa [2] = assay: Antiproliferative activity against human HeLa cells after 12 hrs by MTT assay; format: functional, cell-based
[3] = target: Receptor tyrosine-protein kinase erbB-2 (Homo sapiens, UniProt P04626); assay: Inhibition of His-tagged human HER-2 cytoplasmic domain (676-1245 aa) (unknown origin) assessed as inhibition of autophosphorylation by TR-fluorometry
[4] = target: Epidermal growth factor receptor (Homo sapiens, UniProt P00533); assay: Inhibition of His-tagged EGFR cytoplasmic domain (645-1186 aa) (unknown origin) assessed as inhibition of autophosphorylation by TR-fluorometry
[5] = Cytotoxicity against human HEK293T cells for 24 hrs by MTT assay; format: cell-based, HEK-293T
How it was run: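 293T human kidney epithelial cells exposed to multiple concentrations and viability read by MTT.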

HeLa [6] = assay: Induction of apoptosis in human HeLa cells assessed as viable cells at 1.04 uM after 48 hrs by annexin-V-FITC/PI staining based flow cytometry (reference value: 86.8%); format: functional; settings: read-out: Activity
How it was run: (§1)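 HeLa cells treated at 0.13, 0.26, 0.52 or 1.04 µM for 48 h, then collected and stained with annexin V-FITC/PI for flow cytometry. Early apoptotic cells are annexin V+/PI− (lower right quadrant) and late apoptotic cells are annexin V+/PI+ (upper right quadrant). Data are mean ± S.E.M. of three independent experiments.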

HeLa [7] = assay: Induction of apoptosis in human HeLa cells after 48 hrs by annexin-V-FITC/PI staining based flow cytometry; format: functional, cell-based; how it was run: as §1
HeLa [8] = assay: Induction of apoptosis in human HeLa cells assessed as early apoptotic cells at 0.52 uM after 48 hrs by annexin-V-FITC/PI staining based flow cytometry (reference value: 0.889%); format: functional; how it was run: as §1
HeLa [9] = assay: Induction of apoptosis in human HeLa cells assessed as necrotic cells at 1.04 uM after 48 hrs by annexin-V-FITC/PI staining based flow cytometry (reference value: 3.82%); format: functional; how it was run: as §1
HeLa [10] = assay: Induction of apoptosis in human HeLa cells assessed as viable cells at 0.13 uM after 48 hrs by annexin-V-FITC/PI staining based flow cytometry (reference value: 86.8%); format: functional; settings: read-out: Activity; how it was run: as §1
HeLa [11] = assay: Induction of apoptosis in human HeLa cells assessed as early apoptotic cells at 1.04 uM after 48 hrs by annexin-V-FITC/PI staining based flow cytometry (reference value: 0.889%); format: functional; how it was run: as §1
HeLa [12] = assay: Induction of apoptosis in human HeLa cells assessed as viable cells at 0.52 uM after 48 hrs by annexin-V-FITC/PI staining based flow cytometry (reference value: 86.8%); format: functional; settings: read-out: Activity; how it was run: as §1
HeLa [13] = assay: Induction of apoptosis in human HeLa cells assessed as late apoptotic cells at 0.52 uM after 48 hrs by annexin-V-FITC/PI staining based flow cytometry (reference value: 8.52%); format: functional; how it was run: as §1
HeLa [14] = assay: Induction of apoptosis in human HeLa cells assessed as viable cells at 0.26 uM after 48 hrs by annexin-V-FITC/PI staining based flow cytometry (reference value: 86.8%); format: functional; settings: read-out: Activity; how it was run: as §1
HeLa [15] = assay: Induction of apoptosis in human HeLa cells assessed as late apoptotic cells at 1.04 uM after 48 hrs by annexin-V-FITC/PI staining based flow cytometry (reference value: 8.52%); format: functional; how it was run: as §1
HeLa [16] = assay: Induction of apoptosis in human HeLa cells assessed as late apoptotic cells at 0.13 uM after 48 hrs by annexin-V-FITC/PI staining based flow cytometry (reference value: 8.52%); format: functional; how it was run: as §1
HeLa [17] = assay: Induction of apoptosis in human HeLa cells assessed as late apoptotic cells at 0.26 uM after 48 hrs by annexin-V-FITC/PI staining based flow cytometry (reference value: 8.52%); format: functional; how it was run: as §1
HeLa [18] = assay: Induction of apoptosis in human HeLa cells assessed as early apoptotic cells at 0.26 uM after 48 hrs by annexin-V-FITC/PI staining based flow cytometry (reference value: 0.889%); format: functional; how it was run: as §1
HeLa [19] = assay: Induction of apoptosis in human HeLa cells assessed as early apoptotic cells at 0.13 uM after 48 hrs by annexin-V-FITC/PI staining based flow cytometry (reference value: 0.889%); format: functional; how it was run: as §1
HeLa [20] = assay: Induction of apoptosis in human HeLa cells assessed as necrotic cells at 0.26 uM after 48 hrs by annexin-V-FITC/PI staining based flow cytometry (reference value: 3.82%); format: functional; how it was run: as §1
HeLa [21] = assay: Induction of apoptosis in human HeLa cells assessed as necrotic cells at 0.52 uM after 48 hrs by annexin-V-FITC/PI staining based flow cytometry (reference value: 3.82%); format: functional; how it was run: as §1
HeLa [22] = assay: Induction of apoptosis in human HeLa cells assessed as necrotic cells at 0.13 uM after 48 hrs by annexin-V-FITC/PI staining based flow cytometry (reference value: 3.82%); format: functional; how it was run: as §1

Epidermal growth factor receptor, sequence (P00533 whole entry, the tested form may be a part): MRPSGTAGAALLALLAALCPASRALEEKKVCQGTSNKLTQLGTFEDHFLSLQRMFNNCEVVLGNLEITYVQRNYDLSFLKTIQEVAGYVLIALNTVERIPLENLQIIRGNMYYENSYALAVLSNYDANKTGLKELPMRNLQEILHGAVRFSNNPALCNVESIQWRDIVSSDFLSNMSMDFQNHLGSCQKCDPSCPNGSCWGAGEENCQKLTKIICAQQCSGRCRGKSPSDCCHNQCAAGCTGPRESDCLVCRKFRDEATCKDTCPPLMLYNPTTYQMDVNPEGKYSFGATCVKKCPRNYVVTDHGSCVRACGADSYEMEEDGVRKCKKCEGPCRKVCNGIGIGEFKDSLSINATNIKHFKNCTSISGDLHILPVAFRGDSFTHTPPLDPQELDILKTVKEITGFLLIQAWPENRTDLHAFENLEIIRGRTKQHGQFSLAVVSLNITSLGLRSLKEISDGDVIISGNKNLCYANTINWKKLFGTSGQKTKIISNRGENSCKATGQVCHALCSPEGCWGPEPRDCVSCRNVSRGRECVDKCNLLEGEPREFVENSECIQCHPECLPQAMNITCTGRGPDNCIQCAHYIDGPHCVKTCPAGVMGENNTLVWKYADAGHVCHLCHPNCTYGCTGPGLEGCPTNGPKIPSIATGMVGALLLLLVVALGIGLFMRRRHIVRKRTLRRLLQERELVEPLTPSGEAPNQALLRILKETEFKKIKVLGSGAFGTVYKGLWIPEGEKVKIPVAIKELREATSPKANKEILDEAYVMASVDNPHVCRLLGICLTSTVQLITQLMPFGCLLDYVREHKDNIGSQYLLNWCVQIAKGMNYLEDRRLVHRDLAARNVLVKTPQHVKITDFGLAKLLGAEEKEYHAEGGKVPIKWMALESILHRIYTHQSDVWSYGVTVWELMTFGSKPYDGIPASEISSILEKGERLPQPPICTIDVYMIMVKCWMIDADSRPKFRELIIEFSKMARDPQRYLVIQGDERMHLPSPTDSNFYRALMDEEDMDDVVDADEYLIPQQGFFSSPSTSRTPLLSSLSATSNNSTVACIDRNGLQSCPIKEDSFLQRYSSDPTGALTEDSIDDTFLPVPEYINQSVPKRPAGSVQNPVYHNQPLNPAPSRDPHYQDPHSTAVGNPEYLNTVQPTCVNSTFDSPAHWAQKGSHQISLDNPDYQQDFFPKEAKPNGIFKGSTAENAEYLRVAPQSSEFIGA
Receptor tyrosine-protein kinase erbB-2, sequence (P04626 whole entry, the tested form may be a part): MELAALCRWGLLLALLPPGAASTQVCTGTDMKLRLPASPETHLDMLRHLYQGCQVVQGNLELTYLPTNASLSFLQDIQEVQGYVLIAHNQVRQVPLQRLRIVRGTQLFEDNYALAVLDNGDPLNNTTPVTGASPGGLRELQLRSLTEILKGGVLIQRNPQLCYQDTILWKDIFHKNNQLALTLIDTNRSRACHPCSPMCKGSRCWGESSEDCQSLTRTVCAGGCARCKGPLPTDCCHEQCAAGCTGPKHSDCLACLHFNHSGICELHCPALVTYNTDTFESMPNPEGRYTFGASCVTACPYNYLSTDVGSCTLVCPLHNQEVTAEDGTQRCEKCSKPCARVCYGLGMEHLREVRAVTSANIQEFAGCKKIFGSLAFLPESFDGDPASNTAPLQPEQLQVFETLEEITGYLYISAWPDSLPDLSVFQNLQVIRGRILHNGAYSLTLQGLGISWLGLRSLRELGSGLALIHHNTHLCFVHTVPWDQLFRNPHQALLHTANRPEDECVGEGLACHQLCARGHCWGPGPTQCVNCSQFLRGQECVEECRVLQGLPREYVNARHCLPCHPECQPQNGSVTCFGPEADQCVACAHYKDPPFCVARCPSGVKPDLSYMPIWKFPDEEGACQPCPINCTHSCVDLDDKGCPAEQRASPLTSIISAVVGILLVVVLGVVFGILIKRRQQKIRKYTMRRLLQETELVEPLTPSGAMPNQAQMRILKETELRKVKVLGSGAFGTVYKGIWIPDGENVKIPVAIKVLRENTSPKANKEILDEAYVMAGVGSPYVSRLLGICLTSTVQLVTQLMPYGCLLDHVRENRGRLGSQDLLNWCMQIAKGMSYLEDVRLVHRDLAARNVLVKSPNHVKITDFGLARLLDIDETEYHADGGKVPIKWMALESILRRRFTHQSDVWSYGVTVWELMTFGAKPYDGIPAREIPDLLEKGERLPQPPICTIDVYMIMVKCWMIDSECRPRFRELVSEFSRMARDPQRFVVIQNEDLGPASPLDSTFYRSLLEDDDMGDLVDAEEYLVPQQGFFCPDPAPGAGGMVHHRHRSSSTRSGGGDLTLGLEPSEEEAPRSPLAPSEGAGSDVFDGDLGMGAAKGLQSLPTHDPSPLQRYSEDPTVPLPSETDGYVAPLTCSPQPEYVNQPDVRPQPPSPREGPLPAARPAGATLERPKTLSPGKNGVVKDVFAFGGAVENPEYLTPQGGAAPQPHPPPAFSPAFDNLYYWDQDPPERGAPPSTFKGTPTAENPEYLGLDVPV

SMILES	IC50 (HepG2) [µM]	IC50 (MCF7) [µM]	IC50 (HeLa [2]) [µM]	IC50 [3] [µM]	IC50 ([4]; read-out: IC50) [µM]	IC50 ([4]; read-out: pIC50 (converted)) [µM]	IC50 [1] [µM]	CC50 at 24 h [5] [µM]	further results
CS(=O)(=O)CCNCc1ccc(-c2ccc3ncnc(Nc4ccc(OCc5cccc(F)c5)c(Cl)c4)c3c2)o1 [LAPATINIB]	0.27	0.47	0.12				0.21	123	
C#Cc1cccc(Nc2ncnc3cc(OCCOC)c(OCCOC)cc23)c1 [ERLOTINIB]								105	
CC(=O)N1N=C(c2ccc(C(F)(F)F)cc2)CC1c1ccc(C(=O)OCCn2c([N+](=O)[O-])cnc2C)cc1 (stereo unspecified)	0.33	0.96	0.13	0.51	0.26		0.19	98.9	viability at 1.04 µM (HeLa [6]): 18.6%; Activity (HeLa [7]): Dose-dependent effect; Activity (HeLa [8]): 36.2%; Activity (HeLa [9]): 0.43%; viability at 0.13 µM (HeLa [10]): 73.9%; Activity (HeLa [11]): 54.2%; viability at 0.52 µM (HeLa [12]): 42.1%; Activity (HeLa [13]): 20.7%; viability at 0.26 µM (HeLa [14]): 50.7%; Activity (HeLa [15]): 26.7%; Activity (HeLa [16]): 20.5%; Activity (HeLa [17]): 21.9%; Activity (HeLa [18]): 26.7%; Activity (HeLa [19]): 3.72%; Activity (HeLa [20]): 0.688%; Activity (HeLa [21]): 0.988%; Activity (HeLa [22]): 1.88%
COc1ccc(C2=NN(C(C)=O)C(c3ccc(C(=O)OC(C)Cn4c([N+](=O)[O-])cnc4C)cc3)C2)cc1 (stereo unspecified)	25.2	28	35.1	12	21.3	21.3	40.6		
CC(=O)N1N=C(c2ccc(F)cc2)CC1c1ccc(C(=O)OC(C)Cn2c([N+](=O)[O-])cnc2C)cc1 (stereo unspecified)	8.89	5.21	7.42	8.54	6.58	6.59	15.5		
CC(=O)N1N=C(c2ccc(C)cc2)CC1c1ccc(C(=O)OC(C)Cn2c([N+](=O)[O-])cnc2C)cc1 (stereo unspecified)	58.1	92.1	72.1	18.9	25.6	25.6	> 100		
CC(=O)N1N=C(c2ccc(Cl)cc2)CC1c1ccc(C(=O)OC(C)Cn2c([N+](=O)[O-])cnc2C)cc1 (stereo unspecified)	12.2	8.82	15.6	9.96	9.26	9.27	22.2		
CC(=O)N1N=C(c2ccc(C(F)(F)F)cc2)CC1c1ccc(C(=O)OC(C)Cn2c([N+](=O)[O-])cnc2C)cc1 (stereo unspecified)	2.21	2.18	0.42	5.62	6.67	6.68	5.87	92.6	
CC(=O)N1N=C(c2ccc(I)cc2)CC1c1ccc(C(=O)OC(C)Cn2c([N+](=O)[O-])cnc2C)cc1 (stereo unspecified)	9.98	9.77	25.6	12.7	10.7	10.7	19.1		
CC(=O)N1N=C(c2ccccc2)CC1c1ccc(C(=O)OCCn2c([N+](=O)[O-])cnc2C)cc1 (stereo unspecified)	42.2	58.2	48.8	14	9.58	9.59	62.7		
CC(=O)N1N=C(c2ccc([N+](=O)[O-])cc2)CC1c1ccc(C(=O)OCCn2c([N+](=O)[O-])cnc2C)cc1 (stereo unspecified)	1.75	1.13	0.15	2.06	0.6	0.601	0.38	78.8	
CC(=O)N1N=C(c2ccccc2)CC1c1ccc(C(=O)OC(C)Cn2c([N+](=O)[O-])cnc2C)cc1 (stereo unspecified)	43.8	49.9	45.2	17	12.2	12.2	68.2		
CC(=O)N1N=C(c2ccc([N+](=O)[O-])cc2)CC1c1ccc(C(=O)OC(C)Cn2c([N+](=O)[O-])cnc2C)cc1 (stereo unspecified)	3.62	3.33	3.78	3.53	1.45	1.45	12.2	168	
CC(=O)N1N=C(c2ccc(Br)cc2)CC1c1ccc(C(=O)OC(C)Cn2c([N+](=O)[O-])cnc2C)cc1 (stereo unspecified)	9.02	8.92	11.8	8.27	5.96	5.97	10.8		

Second part, led by results:

IC50 (HepG2) [µM]	IC50 (MCF7) [µM]	IC50 (HeLa [2]) [µM]	IC50 [3] [µM]	IC50 ([4]; read-out: IC50) [µM]	IC50 ([4]; read-out: pIC50 (converted)) [µM]	SMILES	IC50 [1] [µM]	CC50 at 24 h [5] [µM]	further results
50.2	70.7	76.8	13.2	10.9	10.9	CC(=O)N1N=C(c2ccc(C)cc2)CC1c1ccc(C(=O)OCCn2c([N+](=O)[O-])cnc2C)cc1 (stereo unspecified)	> 100		
3.31	2.27	4.13	4.1	7.37	7.38	CC(=O)N1N=C(c2ccc(Cl)cc2)CC1c1ccc(C(=O)OCCn2c([N+](=O)[O-])cnc2C)cc1 (stereo unspecified)	4.82	138	
3.82	5.56	2.82	3.45	4.13	4.13	CC(=O)N1N=C(c2ccc(Br)cc2)CC1c1ccc(C(=O)OCCn2c([N+](=O)[O-])cnc2C)cc1 (stereo unspecified)	13.1		
1.89	1.67	2.45	4.07			CC(=O)N1N=C(c2ccc(F)cc2)CC1c1ccc(C(=O)OCCn2c([N+](=O)[O-])cnc2C)cc1 (stereo unspecified)	4.19	118	
6.28	4.85	7.53	2.75	1.26	1.26	CC(=O)N1N=C(c2ccc(I)cc2)CC1c1ccc(C(=O)OCCn2c([N+](=O)[O-])cnc2C)cc1 (stereo unspecified)	11.8		
38.8	40.6	47.6	18.1	26.9	27	CCOc1ccc(C2=NN(C(C)=O)C(c3ccc(C(=O)OC(C)Cn4c([N+](=O)[O-])cnc4C)cc3)C2)cc1 (stereo unspecified)	46.6		
19.3	20.6	31.4	14.9	15.2	15.2	CCOc1ccc(C2=NN(C(C)=O)C(c3ccc(C(=O)OCCn4c([N+](=O)[O-])cnc4C)cc3)C2)cc1 (stereo unspecified)	38.9		
15.8	30.2	27.9	17.3	8.54	8.55	COc1ccc(C2=NN(C(C)=O)C(c3ccc(C(=O)OCCn4c([N+](=O)[O-])cnc4C)cc3)C2)cc1 (stereo unspecified)	36.2		
